Source: ChEMBL document CHEMBL4219101, “Discovery of 18β-glycyrrhetinic acid conjugated aminobenzothiazole derivatives as Hsp90-Cdc37 interaction disruptors that inhibit cell migration and reverse drug resistance” (Bioorg Med Chem, 2018)
pIC50: −log10 of the molar value. Activity calls are given as the source filed them. The rule behind the calls is not given here.

Key:
MCF7 = test: Antiproliferative activity against human MCF7 cells after 48 hrs by MTT assay; type: functional, cell-based; details: MCF7, 48 h
Procedure, shortened: (§1)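 Cells in log phase seeded at about 1.0 × 10^5 cells/mL in 96-well plates, left 12 h at 37 °C, 5% CO2. Compounds dissolved in DMSO, added at 2.5, 5, 10, 20 and 50 µM, 48 h exposure. Absorbance read at 570/630 nm dual wavelength. Survival expressed relative to negative control. IC50 by Bliss method (n = 5), tests done in triplicate.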

[1] = Antiproliferative activity against human NCI-460 cells after 48 hrs by MTT assay; type: functional, cell-based; details: NCI-460, 48 h; procedure, shortened: as §1
A549 [2] = test: Inhibition of Hsp90/Cdc37 interaction in human A549 cells assessed as downregulation of Cdc37 in immunoprecipitated HSP90 complex at 5 to 10 uM after 24 hrs by Western blot analysis; type: cell-based
Procedure, shortened: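 A549 cells exposed to 5 and 10 µM for 24 h, geldanamycin 10 µM as comparator. Lysis in 20 mM Tris-HCl pH 7.4, 25 mM NaCl, 2 mM DTT, 20 mM Na2MoO4, 0.1% NP-40 and protease inhibitors. 500 µg protein immunoprecipitated overnight at 4 °C with anti-Hsp90 antibody, captured on protein G agarose, washed five times and boiled. Cdc37 and Hsp90 detected by Western blot, with input also blotted.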

[3] = biological target: Heat shock protein HSP 90-beta/Hsp90 co-chaperone Cdc37 (Homo sapiens) (UniProt P08238+Q16543); test: Inhibition of HSP90beta/Cdc37 interaction in human A549 cells assessed as upregulation of HSP90beta expression at 5 to 10 uM after 24 hrs by Western blot analysis; type: cell-based
Procedure, shortened: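 A549 cells exposed for 24 h, with geldanamycin as comparator. Whole-cell lysates separated by SDS-PAGE and immunoblotted for the named proteins. β-actin used as reference.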

A549 [4] = test: Inhibition of HSP90/Cdc37 interaction in human A549 cells assessed as suppression cellular migration at 5 to 10 uM after 24 hrs by wound healing assay; type: cell-based
Procedure, shortened: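 Scratch wounds made in A549 monolayers, cells then exposed to 5 µM and 10 µM. Wound closure imaged by microscopy at 0 h and 24 h, magnification 200×.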

A549 [5] = test: Cell cycle arrest in human A549 cells assessed as accumulation at G2 phase at 5 uM after 48 hrs by propidium iodide staining-based flow cytometry (reference value: 10.22%); type: functional
A549 [6] = test: Cell cycle arrest in human A549 cells assessed as accumulation at S phase after 48 hrs by propidium iodide staining-based flow cytometry; type: functional
A549 [7] = test: Induction of apoptosis in human A549 cells assessed as increase in intracellular ROS levels after 24 hrs by FITC-DCF-DA-fluorescence based flow cytometry; type: functional, cell-based
Procedure, shortened: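 A549 cells exposed to 5 and 10 µM for 24 h, untreated cells as control. Collected, washed with ice-cold PBS and loaded with DCFH-DA in cell-free medium for 20 min at 37 °C in the dark, then washed. Fluorescence measured by flow cytometry at 485 nm excitation and 538 nm emission. Mean ± S.D. of three independent experiments.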

A549 [8] = test: Induction of apoptosis in human A549 cells assessed as upregulation of Bax protein expression after 24 hrs by Western blot analysis; type: functional, cell-based
Procedure, shortened: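 A549 cells exposed to 5 and 10 µM for 24 h. Lysates cleared at 20000g, protein quantified by BCA and equal amounts run on 12% SDS-PAGE, then transferred to PVDF. Blocked in 5% skim milk in TBST. Probed overnight at 4 °C with antibodies to Bcl-2, Bax, caspase-9, caspase-3 and β-actin (loading reference). Chemiluminescent detection. Three independent experiments.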

A549 [9] = test: Induction of apoptosis in human A549 cells assessed as viable cells at 10 uM after 24 hrs by Annexin-V FITC/propidium iodide staining based flow cytometry (reference value: 97.6%); details: A549, 24 h
A549 [10] = test: Induction of apoptosis in human A549 cells assessed as necrotic cells at 5 uM after 24 hrs by Annexin-V FITC/propidium iodide staining based flow cytometry (reference value: 2.32%)
A549 [11] = test: Induction of apoptosis in human A549 cells assessed as necrotic cells at 10 uM after 24 hrs by Annexin-V FITC/propidium iodide staining based flow cytometry (reference value: 2.32%)
A549 [12] = test: Induction of apoptosis in human A549 cells assessed as late apoptotic cells at 5 uM after 24 hrs by Annexin-V FITC/propidium iodide staining based flow cytometry (reference value: 0.030%)
A549 [13] = test: Induction of apoptosis in human A549 cells assessed as early apoptotic cells at 5 uM after 24 hrs by Annexin-V FITC/propidium iodide staining based flow cytometry (reference value: 0.080%)
A549 [14] = test: Induction of apoptosis in human A549 cells assessed as early apoptotic cells at 10 uM after 24 hrs by Annexin-V FITC/propidium iodide staining based flow cytometry (reference value: 0.080%)

With `CCOC(=O)[C@@]1(C)CC[C@]2(C)CC[C@]3(C)C(=CC(=O)[C@@H]4[C@@]5(C)CC[C@H](OC(=O)CCC(=O)Nc6nc7ccc(F)cc7s6)C(C)(C)[C@@H]5CC[C@]43C)[C@@H]2C1` the pIC50 (MCF7) was 5.20, the pIC50 [1] was 5.13 and the inhibition (A549 [2]) was “Active”. For the same molecule, the inhibition [3] was “Active”, the inhibition (A549 [4]) was “Active” and the Activity (A549 [5]) was 12.98%. The Activity (A549 [6]) was “Dose-dependent effect”, the Activity (A549 [7]) was “Dose-dependent effect” and the Activity (A549 [8]) was “Dose-dependent effect”. It also gave a viability at 10 µM (A549 [9]) of 78.8%, an Activity (A549 [10]) of 2.18% and an Activity (A549 [11]) of 1.15%. It also gave an Activity (A549 [12]) of 3.84%, an Activity (A549 [13]) of 8.45% and an Activity (A549 [14]) of 14%.
